# Measurements reported in the EternaBench riboswitch data.
# System: MS2 coat protein
# Assay: apparent Kd, MS2 coat protein; higher = weaker binding; RNA-MaP array; FMN 200 µM where present
# Procedure, shortened: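 Designs were transcribed by stalled E. coli RNA polymerase on Illumina sequencing-chip clusters. They were titrated with SNAP-549-labelled MS2 coat protein from 0.7 or 1.5 nM, doubling to 3 µM, without and then with constant ligand. Buffer: 100 mM Tris-HCl pH 7.5, 80 mM KCl, 4 mM MgCl2, BSA, DTT, yeast tRNA, Tween-20. Green signal was normalised to red-channel RNA signal and control-cluster median Fmax. Apparent Kd is the median of filtered per-cluster binding-curve fits.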
# [1] = designed as: OFF switch for flavin mononucleotide, no ligand
# [2] = ligand present: flavin mononucleotide, designed as: OFF switch for flavin mononucleotide
# [3] = designed as: ON switch for flavin mononucleotide, no ligand
# [4] = ligand present: flavin mononucleotide, designed as: ON switch for flavin mononucleotide
Sequence,apparent Kd [1] [nM],apparent Kd [2] [nM],apparent Kd [3] [nM],apparent Kd [4] [nM]
UUAGAUAGGUCAGGAUAUCGAUUAUUGUAUAGUAUGAUUUACAUGAGGAUCACCCAUGUUAAAUACGAGAAGGGACGUUAGAUU,26.5,19,–,–
GUAGCAACAUGAGGAUCACCCAUGUAGGAUAUCGCUAUUGUAAUCAUGAAACAUGAUUACAAUAGCGAGAAGGACAUUGGCUAC,7.06,10.8,–,–
AUACCACGAGGAUAUCGUCUAUAAUACAUGAGGAUCACCCAUGUUAUAUCUGUAAUGUUUCGAGAAGGCGUGUGUU,18.9,14.6,–,–
CUGUGACGGUGCGCAAGUGGACGUAGAAGGGUCACAUGAGGAUCACCCAUGUGGGCCUGCGAGUGACAGGAUAUACGUUCGUGC,15,57,–,–
AAGAAACAUGAGGAUCACCCAUGUAGAAAUAUGGGAGGAUAUACGAGGACGAAAGUCAAAGUAGAAGGCCUAAGAA,–,–,56.9,27.4
CGUUGUUCCGCAGGAUAUGCAUUGGAUUACAAUGCAGAAGGGCGAUUACAUGAGGAUCACCCAUGUGUGGACAAUAAGGAAGAG,–,–,1490,142
CGCAAGUCAGGAUAUUCGACUGGUAAAUCUGUGGAUCAGUAGGAGAAGGGACAUGAGGAUCACCCAUGUUUGUU,28.6,31.9,–,–
UUGAUGUCAUCAGGAUAUAGUAUUUAAGACAUAUCUUCUUUCAAACAUGAGGAUCACCCAUGUCGCUAGAAGGGAUGAAUGAUU,16.6,14.4,–,–
ACAUUAGUACCACAUGUAUUACAUGAGGAUCACCCAUGUUACUAGGAUAUGUAUUAGAAUUUACAACAGAAGGAGUUAUUAUGU,17.2,17.1,–,–
AUAUAUAUAUCAGGAUAUGGACAGGCCUGUCCGUAUUGAGACAGUAACAUGAGGAUCACCCAUGUCCAGAAGGGAUCUAUAUAU,40.5,49.4,–,–
GUUGCUAUCGGAGGAUAUUCAUACCGGAAACGGACAUGAGGAUCACCCAUGUGGCGAAAGCCAUGGGAGAAGGCCGAUAGCAAC,–,–,1350,138
GGGUGUGAAGGAUAUACAUGAGGAUCACCCAUGUGAGAGGAGAAUGUUGAGGAGGUUGGUAGAAGGUCAGGAGG,93.8,67.6,–,–
ACAUGAGGAUCACCCAUGUAUACAUAGGAUAUUGAGGAUCAGGGAUGUUUUACAGGAUAUGUCUACAAGAAGGAUGCAAGUAAA,–,–,35.6,30
AGAUAACACCAGAAGGACAUGAGGAUCACCCAUGUAGGAUAUGGGCAUCACUCGAGAAAGAAACAACCAAAAGGACACGCGGUC,–,–,51,8.36
AAGCGAAAGCUAAAAUAUCUAUCAGAGGAUAUUUAUGAUACAUGAGGAUCACCCAUGUGACACUGGGAGAAGGCUGAUAGAUAA,–,–,19.2,7.5
UCGCUGCGAGGAUAUACAUGAGGAUCACCCAUGUGCGGGUCCGGGUCUUUGUCCAUUAGUAGAAGGCGCAGUGA,305,82.7,–,–
AGCAGACGAGGAUAUAGAUUAAAUGACAUGAGGAUCACCCAUGUGAUCGAUCUAUUUUAUUUAGAAGGUGUCUGCU,18.1,32.3,–,–
GCAAUCGAGGGAGGAUAUUGUGAGAUGGUGACAUGAGGAUCACCCAUGUGACGAGAAGGCCCAGUGCGCCCGCUUAACUGCUGA,37.4,210,–,–

Sequence,apparent Kd [1] [nM],apparent Kd [2] [nM],apparent Kd [3] [nM],apparent Kd [4] [nM]
GUAGCUAUCGGAGGAUAUUCAUACCGAAAACGGACAUGAGGAUCACCCAUGUGGCGAAAGUCUUGGGAGAAGGCCGAUAGCUAC,–,–,39.2,7.62
GUGCUACAGCGGCGCACGAGACAUGAGGAUCACCCAUGUGACAGAAGGGACUUGUUAAAGGUAGGUCAGGAUAUGUCUUAAAAG,–,–,291,81.4
UUGGACGUAGUAGGAUAUGUAGGAUAUUCCUACAUGAGGAUCACCCAUGUUGACAUGGAAGAAGGACAGAAGGACGAUGUCCAU,–,–,405,5.06
AGUUAUUCAGGAUAUGGUGUGUUAUACAUGAGGAUCACCCAUGUAGAUCCUGGUUAGGCCUCAGAAGGGAAUGUUC,182,183,–,–
AUAAAUCAUGUAGGAUAUGCGUGGCGAAGCUAUGCAGAAGGACAUGAGGAUCACCCAUGUCUUUCUGUCUGCGUACAGACAGGA,23.9,115,–,–
GCAUCCAAUGUGAGGAUAUACCUCUGGAUACAUAGGUAGAAGGCACAUGAGGAUCACCCAUGUUCCUAGGAUGC,44.6,222,–,–
GUUACAUGAGGAUCACCCAUGUAUGUGUGGGAGUAAGUGUCUUAGGAUAUCUAUUAUUUAAUGUAAGAGAAGGAAGAUUGUUGU,–,–,113,124
AUUAUUUAUAGUUAUUGGUAUUUUACAGAAGGUGAAAGUGUCACAUGAGGAUCACCCAUGUUCUUCAAGGAUAUGUUGUUAUAC,–,–,64.2,11.6
AAAAUGUCAGGAUAUGCGAAGGCAUCUGACAGAUGAGGAUUGCAGAAGGGACAUGAGGAUCACCCAUGUAAAAA,40.3,47.5,–,–
CCAGCGUAUGUGAGGAUAUGCUGGUCCUUGGAUCAGCAGAAGGCACAUGAGGAUCACCCAUGUGGAAACGUUGG,18.7,63.5,–,–
CGUGAACAUGAGGAUCACCCAUGUGAAAAACGUAGAGGAUAUGUCACAUGAGUGUAAAAGACAGAAGGCUAUCGUG,–,–,151,27.1
AGCAUGUUUACAUGAGGAUCACCCAUGUUUAUUUAGGAUUUCAGAAGGUACAAUUUGUGUUAGAGUAAGGAUAUGAUAUAUGCG,–,–,12,8.48
UGACACUUGAGGGUCUCCCUUGACAUGAGGAUCACCCAUGUGCAGGAUAUACGUGUGAUGGUAUAGUAGAAGGGCACUCUAUGU,27.7,35.6,–,–
UUCAUCAAUGAAGGAUAUCUAUGUCCAACAUGAGGAUCACCCAUGUUGAGGAUCACCUAUGUAUAGGAGAAGGUUAAUAUAACU,–,–,7.32,6.28
GAUACGUCAGGAUAUCUGAUGUCUAACUUCGGUUAGACAUCAGAGAAGGGACAUGAGGAUCACCCAUGUAUCAA,42.6,56.7,–,–
ACGUAUCAUGUAGGAUAUGACCCAGGAAACUGGUCAGAAGGACAUGAGGAUCACCCAUGUAGAGUAUGUUAGGAUGACGUAUGC,138,188,–,–
GAGACGUCAGGAUAUCUGAUGUCUAACUUCGGUUAGACAUCAGAGAAGGGACAUGAGGAUCACCCAUGUCUCAG,15.9,13.9,–,–
UUUAUGAAGCUUCGUCAAUACAGUUAGGAUAUGAGAGACAUGAGGAUCACCCAUGUGCAUGUUGAUUAGAAGGAACAAUUAUCU,15.6,14.6,–,–
